Assay outcomes: PubChem BioAssay, several laboratories
SENP1 FRET inh = human SENP1 catalytic domain inhibitors, primary screen, biochemical, FRET, uHTS | Sentrin-specific protease 1 (Homo sapiens), Q9P0U3 | recombinant SENP1 catalytic domain, CyPet-SUMO1-YPet FRET cleavage | inhibition, % at 10 µM | 360,000 compounds, 0.21% hits | AID 624204, 2012;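 active = inhibition at least 30% at 10 µM, raw YFP signal under a set limit, fluorescence ratio 0.5 to 1.5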
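Test system: human SENP1 catalytic domain; medium: Tris pH 8 buffer plus EDTA, NaCl, BME, BSA, NP40, catalase; incubation: 50 min reaction at room temperature; technique: FRET, CFP and YFP emission; controls: no-enzyme low control and enzyme-plus-DMSO high control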
ADAM10 inh = human ADAM10 inhibitors, primary screen, biochemical, QFRET, HTS. inhibition, % at 7 µM. recombinant ADAM10, EDANS/DABCYL FRET peptide cleavage, 3 h. Disintegrin and metalloproteinase domain-containing protein 10 (Homo sapiens), O14672. 370,000 compounds, 0.62% hits;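 active = inhibition above a per-campaign cutoff equal to the mean of compounds falling between control-based bounds plus 3 SD, cut at about 20% in these data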
FAS TE block = FAS thioesterase domain inhibitors, primary screen, biochemical, fluorescence intensity, uHTS | Fatty acid synthase (Homo sapiens), P49327 | recombinant FAS-TE, OMFH fluorogenic substrate, fluorescence endpoint | inhibition, % at 15 µM | 360,000 compounds, 0.67% hits;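 active = compounds whose normalised, plate-corrected inhibition of enzyme fluorescence in the single-dose primary screen is 50% or more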
ADAM17 inh = ADAM17 inhibitors, primary screen, biochemical, QFRET. Disintegrin and metalloproteinase domain-containing protein 17 (Homo sapiens), P78536. recombinant ADAM17, EDANS/DABCYL FRET peptide cleavage. inhibition, % at 6.95 µM. 370,000 compounds, 0.83% hits;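 active = inhibition above the mean of compounds lying between control limits plus 3 SD, set per campaign, cut at about 8.5% in these data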
ADAM10 confirm = human ADAM10 inhibitors, confirmation, biochemical, QFRET, triplicate | shares compounds with ADAM10 inh | ADAM10 QFRET peptide cleavage, EDANS fluorescence | inhibition, % at 6.95 µM | 2,100 compounds, 1% hits;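 active = inhibition above about 20% chosen separately for each screening run, limit read from the data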
ADAM17 counter = ADAM17 inhibitors, counter-screen for ADAM10 exosite inhibitor project, biochemical, QFRET, high throughput; shares compounds with ADAM10 inh; ADAM17 QFRET peptide cleavage, EDANS fluorescence; inhibition, % at 6.95 µM; 2,100 compounds, 0.5% hits;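 active = mean triplicate inhibition above the solvent-only control wells' mean plus 3 SD, cut at about 12% in these data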
ADAM10 counter = ADAM10 inhibitors, counter-screen for ADAM17 exosite inhibitor project, biochemical, FRET, human ADAM10 | recombinant ADAM10, EDANS/DABCYL FRET peptide cleavage, 3 h | shares compounds with ADAM17 inh | AID 743256, 2014 | inhibition, % at 6.95 µM | 2,900 compounds, 47% hits;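 active = mean inhibition over the triplicate runs exceeds the activity threshold set in the earlier primary screen, cut at about 20% in these data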
ADAM17 confirm = ADAM17 inhibitors, hit retest, confirmation, biochemical, QFRET peptide cleavage. 2,900 compounds, 65% hits. inhibition, % at 6.95 µM. recombinant ADAM17, EDANS/DABCYL QFRET peptide cleavage. shares compounds with ADAM17 inh. AID 743257, 2014;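 active = mean inhibition across replicates above the hit cutoff set in the primary screen, cut at about 8.5% in these data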
A number is an active result. Rows were chosen to be rich in hits. Some 1.9% of all compounds tested hit in one or more screens of this group.

For N#Cc1cccnc1N1CCN(C(=O)c2cccc3c2C(=O)c2ccc(Cl)cc2S3(=O)=O)CC1 the results were SENP1 FRET inh inactive, ADAM10 inh inactive, FAS TE block inactive and ADAM17 inh inactive.
Cc1cccc(OCCSCc2nc3ccccc3[nH]2)c1 was read as SENP1 FRET inh inactive, ADAM10 inh inactive, FAS TE block inactive and ADAM17 inh inactive.
For CN(Cc1ccccc1)C(=O)OCc1cn(Cc2ccccc2)nn1 the results were ADAM10 inh inactive and ADAM17 inh inactive.
Screening COCCOC(=O)c1c(C)n(C)c2ccc(OC(=O)c3c(OC)cccc3OC)cc12 returned SENP1 FRET inh inactive, ADAM10 inh 20.7, FAS TE block inactive, ADAM17 inh 10.2, ADAM10 confirm inactive, ADAM17 counter inactive, ADAM10 counter inactive and ADAM17 confirm 9.1.
For COC(=O)C1=C(C)N(Cc2cccc(C(F)(F)F)c2)C(=NCC2CC2)NC1c1ccc(F)cc1 (configuration not stated) the results were ADAM10 inh inactive and ADAM17 inh inactive.
Screening O=C(Nc1cccc(C(F)(F)F)c1)OCCCN1CCC2(CCC(c3ccccc3)CC2)C1=O (configuration not stated) returned ADAM10 inh inactive and ADAM17 inh inactive.
For Cc1ccc(NS(=O)(=O)c2ccc(NC(=O)CN(c3cc([N+](=O)[O-])ccc3C)S(C)(=O)=O)cc2)c(C)c1 the results were SENP1 FRET inh inactive, ADAM10 inh 21.4, FAS TE block inactive, ADAM17 inh 10.8, ADAM10 confirm inactive, ADAM17 counter inactive, ADAM10 counter 54.0 and ADAM17 confirm 27.8.
Screening CCCC1CC(C)(c2csc(Nc3ccc(OCC)cc3)n2)OC1=O (configuration not stated) returned SENP1 FRET inh inactive, ADAM10 inh 21.1, FAS TE block inactive, ADAM17 inh inactive, ADAM10 confirm inactive and ADAM17 counter inactive.
Screening CN(C(=O)c1cccc(NC(=O)Cc2ccc(NC(=O)C3CCN(S(=O)(=O)c4cccc([N+](=O)[O-])c4)CC3)cc2)c1)C1CCC1 returned SENP1 FRET inh inactive, ADAM10 inh 19.9, FAS TE block inactive, ADAM17 inh 12.4, ADAM10 confirm inactive, ADAM17 counter inactive, ADAM10 counter 23.9 and ADAM17 confirm 8.9.
`CCOC1=C2[C@@H](CN(S(=O)(=O)c3ccccc3)[C@H]2c2ccccc2)[C@H]2C(=O)N(c3ccccc3)C(=O)[C@H]2C1` gave SENP1 FRET inh inactive, ADAM10 inh inactive, FAS TE block inactive and ADAM17 inh inactive.
`O=C(N/C(=C\c1ccco1)C(=O)N1CCOCC1)c1ccc([N+](=O)[O-])cc1` gave SENP1 FRET inh inactive, ADAM10 inh inactive, FAS TE block inactive and ADAM17 inh inactive.
`CCOC(=O)[C@@]12CN(C(=O)OC(C)(C)C)CC=C1N(Cc1ccc(OC)cc1)C(=O)[C@H]2CC(=O)NCCCCc1ccccc1` gave ADAM10 inh 21.7, ADAM17 inh 8.7, ADAM10 confirm inactive, ADAM17 counter inactive, ADAM10 counter inactive and ADAM17 confirm 10.2.
For COc1cc2c(cc1NC(=O)C(C)Sc1ccc(NC(C)=O)cc1)oc1ccccc12 (configuration not stated) the results were SENP1 FRET inh inactive, ADAM10 inh 46.9, FAS TE block inactive, ADAM17 inh 21.8, ADAM10 confirm inactive, ADAM17 counter inactive, ADAM10 counter 31.5 and ADAM17 confirm 17.5.
Screening CO[C@H]([C@H](C)/C=C/N(C)C=O)[C@@H](C)C(=O)CC[C@H](C)[C@H](O)[C@H](C)[C@H]1OC(=O)/C=C/C(C)=C/C[C@H](O)C[C@@H]2C=CC[C@@H](C[C@H](OC)[C@@]3(CO3)[C@@H](OC)C[C@@H](OC)[C@@H]1C)O2 returned ADAM10 inh inactive and ADAM17 inh inactive.
`CCOc1cc(C(c2c(C)[nH][nH]c2=O)c2c(C)[nH][nH]c2=O)ccc1OC(=O)c1cccc([N+](=O)[O-])c1` gave SENP1 FRET inh inactive, ADAM10 inh 27.3, FAS TE block inactive, ADAM17 inh 23.5, ADAM10 confirm inactive, ADAM17 counter inactive, ADAM10 counter inactive and ADAM17 confirm inactive.
For Cc1cccc(C)c1-c1ccc(CN2C(CC(C)C)C(=O)N(Cc3cn(CCO)nn3)CCS2(=O)=O)cc1 (configuration not stated) the results were SENP1 FRET inh inactive, ADAM10 inh 22.2, FAS TE block inactive, ADAM17 inh inactive, ADAM10 confirm inactive and ADAM17 counter inactive.
For CCOc1ccc(CCN2C(=S)N([C@@H](Cc3ccc(O)cc3)CN3CCC[C@@H]3CN3C(=S)NC[C@@H]3CC(C)C)C[C@@H]2Cc2ccc(O)cc2)cc1 the results were SENP1 FRET inh inactive, ADAM10 inh 23.0, FAS TE block inactive, ADAM17 inh 9.8, ADAM10 confirm inactive, ADAM17 counter inactive, ADAM10 counter 47.3 and ADAM17 confirm 24.1.
Screening CN(C)c1ccc(-c2nc3ncc(Cl)cc3[nH]2)cc1 returned ADAM10 inh inactive and ADAM17 inh inactive.
Screening Cc1ccc(O)c(-c2cc(-c3ccccc3C)[nH]n2)c1 returned SENP1 FRET inh inactive, ADAM10 inh 24.4, FAS TE block inactive, ADAM17 inh 9.8, ADAM10 confirm inactive, ADAM17 counter inactive, ADAM10 counter 26.6 and ADAM17 confirm 12.4.
Screening CCc1cccc2c(C(=O)CN3C(=O)NC(C)(c4cccc5ccccc45)C3=O)c[nH]c12 (configuration not stated) returned SENP1 FRET inh inactive, ADAM10 inh 30.2, FAS TE block inactive, ADAM17 inh 9.6, ADAM10 confirm inactive, ADAM17 counter inactive, ADAM10 counter 28.2 and ADAM17 confirm 16.3.
`COc1ccc(S[C@]2(C(=O)NCC(C)C)CC(=O)N[C@@H]2c2ccc(OC)cc2)cc1` gave ADAM10 inh inactive and ADAM17 inh inactive.
CCN(CC)C(=O)CC[C@H]1CC[C@]2(CCCN(C(=O)C(C)(C)C)C2)O1 was read as ADAM10 inh inactive and ADAM17 inh inactive.
For Cc1ccc(NS(=O)(=O)c2ccc(NC(=O)c3ccc(Br)o3)cc2)c(C)c1 the results were SENP1 FRET inh inactive, ADAM10 inh 23.4, FAS TE block inactive, ADAM17 inh 10.5, ADAM10 confirm inactive, ADAM17 counter inactive, ADAM10 counter 31.9 and ADAM17 confirm 15.2.
Screening COC(=O)c1ccc(Cl)c(NC(=O)CN(c2ccc(OC)cc2)S(=O)(=O)c2ccccc2)c1 returned SENP1 FRET inh inactive, ADAM10 inh 34.6, FAS TE block inactive, ADAM17 inh 18.4, ADAM10 confirm inactive, ADAM17 counter inactive, ADAM10 counter 25.7 and ADAM17 confirm 15.6.
Screening CCc1cc(Cn2nc(-c3ccccc3)cc2C(=O)NCc2cccc(C(F)(F)F)c2)on1 returned SENP1 FRET inh inactive, ADAM10 inh inactive, FAS TE block inactive and ADAM17 inh inactive.
